For 36 compounds, IC50 and logD results are on record in ChEMBL document CHEMBL3769308, “Melanin-Concentrating Hormone Receptor 1 Antagonists Lacking an Aliphatic Amine: Synthesis and Structure-Activity Relationships of Novel 1-(Imidazo[1,2-a]pyridin-6-yl)pyridin-2(1H)-one Derivatives” (J Med Chem, 2016).

The structures appear in SMILES notation. A value given as a limit tells only on which side of the number the result lay.

The target in data set [1] is T1, Melanin-concentrating hormone receptor 1 (Homo sapiens, UniProt Q99705). Put plainly: Displacement of [125I]-MCH (4 to19 residues) from human MCHR1 expressed in CHO cell membranes after 1 hr by liquid scintillation counting analysis. The method, boiled down:
(§1)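 Membranes from MCHR1-expressing CHO cells, homogenized in NaHCO3/EDTA with protease inhibitors, 100000g pellet held at 2 mg/mL protein in 20 mM Tris-HCl pH 7.5, 5 mM EDTA, protease inhibitors.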

Data set [2] deals with Melanin-concentrating hormone receptor 1 (Rattus norvegicus, UniProt P97639). Put plainly: Displacement of [125I]-MCH (4 to 19 residues) from rat MCHR1 expressed in CHO cell membranes after 1 hr by liquid scintillation counting analysis. In short, it runs like this:
as §1
In general terms: Displacement assays read how much labelled ligand stays bound in the presence of the test substance.

Data set [3] can be described thus: Lipophilicity, log D of the compound at pH 7.4. The format is physicochemical. To be noted: buffer. The method, boiled down:
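Chromatographic HPLC method with UV detection, estimating octanol/buffer partition at pH 7.4.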

The target of data set [4] is T1, Melanin-concentrating hormone receptor 1. It counts as functional, cell-based, CHO.

Sequence of Melanin-concentrating hormone receptor 1 (Rattus norvegicus, UniProt P97639) (P97639 whole entry, the tested form may be a part): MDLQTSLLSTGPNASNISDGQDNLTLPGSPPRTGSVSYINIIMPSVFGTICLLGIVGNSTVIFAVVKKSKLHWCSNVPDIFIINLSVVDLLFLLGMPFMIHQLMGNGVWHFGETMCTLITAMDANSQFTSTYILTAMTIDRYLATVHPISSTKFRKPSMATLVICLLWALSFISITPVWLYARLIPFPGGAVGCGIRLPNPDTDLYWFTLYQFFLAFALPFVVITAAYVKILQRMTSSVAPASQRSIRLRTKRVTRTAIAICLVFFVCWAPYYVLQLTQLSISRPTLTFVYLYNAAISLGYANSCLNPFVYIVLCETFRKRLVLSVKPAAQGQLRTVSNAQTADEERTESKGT
T1 sequence (Q99705 whole entry, the tested form may be a part): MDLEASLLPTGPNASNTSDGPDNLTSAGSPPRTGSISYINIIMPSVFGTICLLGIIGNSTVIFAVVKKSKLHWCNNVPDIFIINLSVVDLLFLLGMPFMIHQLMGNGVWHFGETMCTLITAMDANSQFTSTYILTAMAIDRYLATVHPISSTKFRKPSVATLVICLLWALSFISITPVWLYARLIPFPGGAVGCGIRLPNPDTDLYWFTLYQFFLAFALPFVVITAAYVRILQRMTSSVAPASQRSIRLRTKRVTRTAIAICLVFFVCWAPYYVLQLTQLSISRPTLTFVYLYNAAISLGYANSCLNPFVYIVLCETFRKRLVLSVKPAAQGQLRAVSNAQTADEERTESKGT

Take `Cc1c(C2CC2)nc2ccc(-n3ccc(OCc4cccnc4)cc3=O)cn12`: the IC50 in data set [1] and in data set [2] was above 1 µM throughout.
For the compound `Cc1c(C2CC2)nc2ccc(-n3cccc(Oc4ccc(OC(F)(F)F)cc4)c3=O)cn12`, the IC50 – broadly, the concentration that gives 50% inhibition – was 0.27 µM in data set [1] and 0.24 µM in data set [2].
For `Cc1c(C(=O)C2CC2)nc2ccc(-n3ccc(OCc4ccc(F)cc4)cc3=O)cn12`, the IC50 in data set [1] and in data set [2] was above 1 µM each time.
As for `Cc1oc2ccc(NC(=O)COc3ccc(OC(F)(F)F)cc3)cc2c1C`, the IC50 in data set [1] and in data set [2] was above 1 µM each time.
With `Cc1c(C2CC2)nc2ccc(-n3ncc(OCc4ccc(Cl)cc4)cc3=O)cn12`, the IC50 in data set [1] was 0.092 µM; in data set [2] it was 0.11 µM. For the same compound, in data set [3], the logD (as a rule, the decadic logarithm of the distribution of all forms, ionised or not, between an organic phase and buffer at a given pH) worked out at 3.7.
For the compound `Cc1c(C2CC2)cc2ccc(NC(=O)COc3ccc(OC(F)(F)F)cc3)cn12`, the IC50 in data set [1] and in data set [2] was above 1 µM throughout.
Turning to `Cc1nc2ccc(NC(=O)COc3ccc(OC(F)(F)F)cc3)cn2c1C`, the IC50 came out at 0.0038 µM in data set [1] and 0.0078 µM in data set [2].
As for `Cc1nc2ccc(-n3ccc(OCc4ccccc4)cc3=O)cn2c1C`, the IC50 in data set [1] was determined as 0.078 µM; in data set [2], 0.08 µM.
The matching figures for `Cc1c(C2CC2)nc2ccc(-n3ccc(OCc4ccccc4)cc3=O)cn12`: 0.042 µM and 0.028 µM.
In the case of `Cc1c(C2CC2)nc2ccc(-n3ccc(Oc4ccc(OC(F)(F)F)cc4)cc3=O)cn12`, the values for the IC50 in data set [1] and in data set [2] were above 1 µM and 0.95 µM, respectively.
As to `Cc1c(C2CC2)nc2ccc(-n3cccc(OCc4ccc(Cl)cc4)c3=O)cn12`, the IC50 is 0.99 µM in data set [1] and 0.65 µM in data set [2].
Take `CC(=O)c1nc2ccc(-n3ccc(OCc4ccc(F)cc4)cc3=O)cn2c1C`: the IC50 in data set [1] and in data set [2] was above 1 µM each time.
In the case of `Cc1c(C2CC2)nc2ccc(-n3ccc(OCc4ccncc4)cc3=O)cn12`, the half-maximal inhibitory concentration (IC50) in data set [1] and in data set [2] was above 1 µM in each case.
In the case of `Cc1c(C2CC2)nc2ccc(-n3ccc(OCc4ccc(Cl)cn4)cc3=O)cn12`, the IC50 in data set [1] came out at 0.024 µM; in data set [2], 0.019 µM.
As for `Cc1c(CC#N)nc2ccc(-n3ccc(OCc4ccc(F)cc4)cc3=O)cn12`, the IC50 stood at 0.18 µM in data set [1] and 0.17 µM in data set [2].
With `CCc1nc2ccc(-n3ccc(OCc4ccccc4)cc3=O)cn2c1C`, the IC50 in data set [1] and in data set [2] was 0.12 µM each time.
For `Cc1c(C2CC2)nc2ccc(-n3ccc(OCc4ccccn4)cc3=O)cn12`, the IC50 in data set [1] amounted to 0.24 µM; in data set [2], 0.15 µM.
Take `Cc1c(C2CC2)nc2ccc(-n3ccc(OCc4ccc(C(F)(F)F)cc4)cc3=O)cn12`: the IC50 in data set [1] was 0.072 µM; in data set [2], 0.082 µM.
As for `Cc1c(C2CC2)nc2ccc(-n3cnc(OCc4ccc(Cl)cc4)cc3=O)cn12`, the values for the IC50 in data set [1] and in data set [2] were 0.15 µM and 0.14 µM, respectively. Moreover, the logD in data set [3] was found to be 2.9.
For the compound `Cc1cn(-c2ccc3nc(C4CC4)c(C)n3c2)c(=O)cc1OCc1ccc(Cl)cc1`, the IC50 in data set [1] is 0.21 µM; in data set [2], 0.15 µM.
As for `Cc1c(C2CC2)nc2ccc(-n3ccc4oc(-c5ccc(Cl)cc5)cc4c3=O)cn12`, the IC50 came to 0.0068 µM in data set [1], 0.011 µM in data set [2] and 0.042 µM in data set [4].
Take `Cc1c(C2CC2)nc2ccc(NC(=O)COc3ccc(OC(F)(F)F)cc3)cn12`: the IC50 came out at 0.003 µM in data set [1] and 0.0063 µM in data set [2].
With `Cc1c(C2CC2)nc2ccc(-n3ccc(OCc4cccs4)cc3=O)cn12`, the IC50 in data set [1] is 0.095 µM; in data set [2], 0.13 µM.
For `Cc1c(C2CC2)nc2ccc(-n3ccc(OCc4csc(C(F)(F)F)c4)cc3=O)cn12`, the concentration for half-maximal inhibition (IC50) is 0.017 µM in data set [1] and 0.015 µM in data set [2].
As to `Cc1c(C2CC2)nc2ccc(-n3ccc(OCc4ccc(C(C)C)cc4)cc3=O)cn12`, the figures for the IC50 in data set [1] and in data set [2] were 0.41 µM and 0.24 µM, respectively.
Regarding `Cc1c(C2CC2)nc2ccc(-n3ccc(OCc4ccc(Cl)cc4)nc3=O)cn12`, the IC50 in data set [1] came out at 0.037 µM; in data set [2] it was 0.03 µM; in data set [4], 0.14 µM. The logD in data set [3] stood at 2.8.
For the compound `Cc1c(C2CC2)nc2ccc(-n3ccc(OCc4ccc(F)cc4)cc3=O)cn12`, the IC50 in data set [1] was found to be 0.047 µM; in data set [2], 0.028 µM.
As for `Cc1c(C2CC2)nc2ccc(-n3ccc4c(c3=O)CCC(c3ccc(Cl)cc3)O4)cn12` (stereo not drawn), the IC50 in data set [1] came out at 0.094 µM; in data set [2], 0.062 µM.
With `Cc1c(C(=O)N(C)C)nc2ccc(-n3ccc(OCc4ccc(F)cc4)cc3=O)cn12`, the IC50 in data set [1] and in data set [2] was above 1 µM each time.
Take `Cc1c(C#N)nc2ccc(-n3ccc(OCc4ccc(F)cc4)cc3=O)cn12`: the IC50 in data set [1] and in data set [2] was above 1 µM in each case.
Consider `Cc1c(C2CC2)nc2ccc(-n3ccc(OCc4cncnc4)cc3=O)cn12`, for which the IC50 in data set [1] and in data set [2] was above 1 µM throughout.
Take `Cc1c(C2CC2)nc2ccc(-n3ccc(OCc4csc(Cl)c4)cc3=O)cn12`: the values for the IC50 in data set [1], in data set [2] and in data set [4] were 0.0077 µM, 0.0075 µM and 0.019 µM, respectively.
Regarding `Cc1c(C2CC2)nc2ccc(-n3ccc(OCc4ccsc4)cc3=O)cn12`, the IC50 in data set [1] was 0.025 µM; in data set [2], 0.054 µM.
In the case of `COCc1nc2ccc(-n3ccc(OCc4ccc(F)cc4)cc3=O)cn2c1C`, the IC50 in data set [1] and in data set [2] was above 1 µM in each case.
As for `Cc1c(C2CC2)nc2ccc(-n3ccc(OCc4ccc(Br)cc4)cc3=O)cn12`, the IC50 in data set [1] was 0.012 µM; in data set [2] it was 0.0093 µM.
As to `Cc1c(CO)nc2ccc(-n3ccc(OCc4ccc(F)cc4)cc3=O)cn12`, the IC50 in data set [1] and in data set [2] was above 1 µM throughout.
